From PubChem BioAssay
RBBP9 inhibitor: human RBBP9 inhibitors, primary screen, biochemical, fluorescence polarization, FP-Rh probe, HTS | Serine hydrolase RBBP9 (Homo sapiens), O75884 | recombinant RBBP9 | inhibition, % at 7.94 µM | hit rate 0.2% among 220,000 | AID 1515, 2009;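 active = inhibition above the campaign mean of all tested compounds plus 3 SD, cut at about 14% in these data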;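 also: plate controls were DMSO wells with RBBP9 for no effect and wells lacking RBBP9 protein for full effect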
Target sequence (O75884 whole entry, looked up): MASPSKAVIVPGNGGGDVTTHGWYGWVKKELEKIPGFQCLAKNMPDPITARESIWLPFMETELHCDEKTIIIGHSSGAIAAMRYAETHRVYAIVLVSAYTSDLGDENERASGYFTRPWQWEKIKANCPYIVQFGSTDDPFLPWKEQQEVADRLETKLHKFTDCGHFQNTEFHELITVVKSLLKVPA
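System: RBBP9 protein / Quantity: 2.5 µM RBBP9 dispensing solution, before mixing / Also added: Serine-hydrolase probe FP-Rh, 375 nM pre-mixing / Dosing: 7.94 µM single dose, 0.794% DMSO / Timing: enzyme-compound preincubation 30 min, then probe labeling 45 min, 25 °C / Signal: FP readout at 525/598 nm / Controls: DMSO-treated enzyme wells and wells lacking RBBP9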
DNA FID counter: compounds displacing fluorescent DNA intercalator, primary screen, artefact control for HCV NS3 helicase inhibitor project, biochemical, FID fluorescence; DNA fluorescent intercalator displacement; inhibition, % at 7.9 µM; hit rate 0.17% among 290,000; in the data active = inhibition above about 37%;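 also: 0% = vehicle and 100% = reference compound; higher means more ethidium bromide displaced from hairpin DNA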
Wee1 stabilizer: Wee1 degradation inhibitors, primary screen, cell-based, HeLa, Wee1K328M-luciferase, luminescence. Wee1-like protein kinase (Homo sapiens), P30291. HeLa Luc-Wee1K328M stability; 100% = proteasome inhibitor MG132 effect. reporter increase, % at 5 µM. hit rate 1.2% among 220,000. AID 1321, 2008;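 active = activation above the mean of all tested compounds plus 3 SD, set per screening run, cut at about 8.8% in these data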;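 also: cells exposed to compound for 20 h before luminescence read; 0% = DMSO alone and 100% = MG132 at 30 µM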
Rad51 HR inh: human RAD51 strand exchange inhibitors, primary screen, biochemical, fluorescence. DNA repair protein RAD51 homolog 1 (Homo sapiens), Q06609. hRad51 DNA strand exchange, fluorescence dequenching. inhibition, % at 10 µM. hit rate 0.085% among 200,000. AID 1385, 2008;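 active = inhibition above 40% at the single screening dose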;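 also: 0% = DMSO control wells and 100% = blanks with heterologous ssDNA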
Target sequence (Q06609 whole entry, looked up): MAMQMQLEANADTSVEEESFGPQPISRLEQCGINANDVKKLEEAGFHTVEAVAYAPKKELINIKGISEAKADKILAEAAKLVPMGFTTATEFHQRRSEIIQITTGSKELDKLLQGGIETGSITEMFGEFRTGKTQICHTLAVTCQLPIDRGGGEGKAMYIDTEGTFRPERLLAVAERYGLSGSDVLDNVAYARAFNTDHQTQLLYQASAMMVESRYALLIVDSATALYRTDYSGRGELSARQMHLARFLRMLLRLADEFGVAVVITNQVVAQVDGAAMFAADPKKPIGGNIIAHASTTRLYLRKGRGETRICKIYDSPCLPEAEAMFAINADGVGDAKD
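Test system – preformed human Rad51 ssDNA filaments · Reagent – Donor/quencher-labelled 47-bp dsDNA substrate · Incubation – 37 °C 15-min filament assembly, 30-min compound preincubation, 15-min exchange · Signal – FRET fluorescence dequenching, excitation 485 nm, emission 520 nm · Read-out – percent inhibition from fluorescence, normalised to plate control and blank means · Benchmarks – plate control and blank wells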
* marks the source's active call; other numbers are inactive results. Only some compounds are listed: those with a hit (about 1.2% of all), similar ones and a draw of the others.

CN(C)C(=O)c1c2c(nc3ccccc13)-c1ccccc1CC2 was read as RBBP9 inhibitor -4.5, DNA FID counter -13.0, Wee1 stabilizer 8.9* and Rad51 HR inh -5.8.
CC(C)COc1ccc(CNC(=S)N/N=C/c2ccc([N+](=O)[O-])cc2)cc1 was read as RBBP9 inhibitor -2.8, DNA FID counter -9.2, Wee1 stabilizer 10.0* and Rad51 HR inh 7.3.
CC(C)(C)C(=O)COC(=O)C1=NN(c2ccccc2)C(=O)CC1 was read as DNA FID counter -7.1.
CCOC(=O)C1CCCN(S(=O)(=O)c2ccc(OC)cc2)C1 (configuration not stated) was read as RBBP9 inhibitor -5.8, DNA FID counter -17.5, Wee1 stabilizer -1.8 and Rad51 HR inh 46.0*.
Screening Cc1noc(/C=C/c2cccs2)c1S(=O)(=O)N1CCC(C(=O)NCCCN2CCCC(C)C2)CC1 (configuration not stated) returned RBBP9 inhibitor 4.7, DNA FID counter 13.4 and Wee1 stabilizer 9.2*.
`COC(=O)C(c1ccccc1)N(Cc1cccc(CN(C(C(=O)OC)c2ccccc2)S(C)(=O)=O)c1)S(C)(=O)=O` (configuration not stated) gave DNA FID counter -48.8.
For CC(C)N(C(=O)CSc1nnc(CSc2ncccn2)n1C)C(C)C the results were RBBP9 inhibitor -9.1, DNA FID counter -2.2, Wee1 stabilizer 0.8 and Rad51 HR inh -0.6.
`CCOc1c(Cl)cc(CNCc2ccccn2)cc1OC` gave RBBP9 inhibitor -6.2, DNA FID counter 1.3, Wee1 stabilizer 9.0* and Rad51 HR inh -0.8.
COc1cccc(NC(=O)NC2CCCCCCC2)c1 was read as DNA FID counter -25.5.
Cc1nc2cc(Cl)c(Cl)cc2n1CCCO was read as RBBP9 inhibitor 9.3, DNA FID counter -0.6, Wee1 stabilizer 10.1* and Rad51 HR inh 8.8.
Screening Oc1c(N=Nc2ccccc2)sc2ccccc12 returned RBBP9 inhibitor -10.0, DNA FID counter 8.3, Wee1 stabilizer 9.8* and Rad51 HR inh -13.0.
NNC(=O)c1ccc(COc2ccc3c(c2)CCC3)cc1 was read as RBBP9 inhibitor -9.9, DNA FID counter -3.5, Wee1 stabilizer -2.6 and Rad51 HR inh 7.5.
Screening CN(C)CCCNC(=O)/C(=C\c1ccc(-c2ccc(Br)cc2)o1)NC(=O)c1ccccc1 returned RBBP9 inhibitor 1.5, DNA FID counter 20.8, Wee1 stabilizer -2.8 and Rad51 HR inh 4.8.
For COc1ccc(C(=O)NC2CC3CCCC(C2)N3Cc2ccccc2)cc1OC (configuration not stated) the results were DNA FID counter 6.2.
`C#CCOCCOCCOCCNc1nc(N2CCN(C(=O)C(Cc3ccc(O)cc3)n3cc(C(N)CC(C)C)nn3)CC2)nc(N2CCN(C(=O)C(Cc3cc4ccccc4[nH]3)n3cc(C(N)Cc4ccc(O)cc4)nn3)CC2)n1` (configuration not stated) gave RBBP9 inhibitor 3.5, DNA FID counter 39.8*, Wee1 stabilizer 1.7 and Rad51 HR inh -4.7.
For Cc1ccc(C(C)C)c(OCC(=O)N2CCOCC2)c1 the results were RBBP9 inhibitor -7.3, DNA FID counter -12.2, Wee1 stabilizer 9.2* and Rad51 HR inh -1.9.
For CCc1ccc(/C=C/C(=O)C2C(=O)c3ccccc3C2=O)cc1 the results were RBBP9 inhibitor 9.2, DNA FID counter -20.2, Wee1 stabilizer -2.3 and Rad51 HR inh 3.1.
Screening COc1ccc(C(=O)CCN2CCCCCC2)cc1 returned RBBP9 inhibitor 0.6, DNA FID counter 0.8, Wee1 stabilizer -2.8 and Rad51 HR inh -3.9.
Screening O=C(O)c1ccc(N=Nc2c(O)[nH]c3ccc(Br)cc23)cc1 returned DNA FID counter -4.0.
`Cc1c(NC(=O)C(C)OC(=O)c2ccc([N+](=O)[O-])s2)c(=O)n(-c2ccccc2)n1C` (configuration not stated) gave RBBP9 inhibitor -2.4, DNA FID counter 4.8, Wee1 stabilizer -0.3 and Rad51 HR inh -5.5.
`Cc1c(O)ccc(-c2n[nH]c(C(=O)O)c2-c2nc3ccccc3s2)c1O` gave RBBP9 inhibitor -7.5, DNA FID counter -13.7 and Wee1 stabilizer 10.0*.
`C=CCn1c(SCC(=O)c2[nH]c(C)c(C(=O)OCC)c2C)nc2scc(-c3ccc(OC)c(OC)c3)c2c1=O` gave RBBP9 inhibitor -3.8, DNA FID counter -13.3 and Wee1 stabilizer 9.4*.
`CCc1[nH]nc2c1C(c1cccnc1)C(C#N)=C(N)O2` (configuration not stated) gave RBBP9 inhibitor 0.8, DNA FID counter -3.0, Wee1 stabilizer 2.0 and Rad51 HR inh -2.0.
For Cc1[nH]n2c(=O)cc(C(C)(C)C)nc2c1-c1ccccc1 the results were RBBP9 inhibitor 2.4, DNA FID counter -12.4, Wee1 stabilizer 9.1* and Rad51 HR inh -9.7.
For Fc1cccc(Cl)c1CNC(c1ccccc1)c1ccccc1 the results were RBBP9 inhibitor 3.5, DNA FID counter -1.6, Wee1 stabilizer 9.1* and Rad51 HR inh -1.2.
`Cc1ccc(OC(C)C(=O)Nc2ccc3c(c2)n(C)c(=O)n3C)c(C)c1` (configuration not stated) gave DNA FID counter -33.4.
`FC(F)(F)c1ccc(Oc2ccccc2Cl)nc1` gave RBBP9 inhibitor -4.8, DNA FID counter 1.8, Wee1 stabilizer -0.4 and Rad51 HR inh -1.7.
For O=[N+]([O-])c1cc(S(=O)(=O)N2CCCCC2)ccc1NCCN1CCOCC1 the results were RBBP9 inhibitor -7.9, DNA FID counter -4.5, Wee1 stabilizer -1.1 and Rad51 HR inh -10.2.
Screening O=C(/C=C/c1ccc([N+](=O)[O-])cc1)Nc1cccnc1 returned RBBP9 inhibitor -6.9, DNA FID counter 3.3, Wee1 stabilizer 10.1* and Rad51 HR inh 4.4.
Screening COc1cc(/C=C(\C#N)C(=O)Nc2ccccc2C(=O)O)cc(Cl)c1OC returned RBBP9 inhibitor -1.7, DNA FID counter -2.9, Wee1 stabilizer -2.2 and Rad51 HR inh -1.6.
`CCN1CCN(C(=S)Nc2ccc3nc(N4CCN(CC)CC4)cc(C)c3c2)CC1` gave RBBP9 inhibitor 8.7, DNA FID counter 46.4*, Wee1 stabilizer -0.9 and Rad51 HR inh 2.3.
`Cc1cc(C)n2c(Nc3ccc4c(c3)OCCO4)c(-c3ccco3)nc2n1` gave RBBP9 inhibitor 10.3, DNA FID counter -17.3, Wee1 stabilizer 0.3 and Rad51 HR inh 1.7.
CCCc1cc(O)c2c(C)cc(=O)oc2c1 was read as RBBP9 inhibitor -10.7, DNA FID counter 2.9, Wee1 stabilizer 4.2 and Rad51 HR inh -3.9.
For CCCC(CCC)C(=O)Nc1ccc2c(c1)N(C(=O)CN1CCN(C)CC1)c1ccccc1CC2 the results were RBBP9 inhibitor 7.2, DNA FID counter 48.6*, Wee1 stabilizer -1.2 and Rad51 HR inh -2.3.
For Cc1cc(C)nc(Oc2ccc(Br)cc2Br)n1 the results were RBBP9 inhibitor -11.5, DNA FID counter -4.2, Wee1 stabilizer 9.1* and Rad51 HR inh 1.4.
Screening OCCNc1nc(-c2ccccc2)nc2ccccc12 returned RBBP9 inhibitor -5.7, DNA FID counter -5.1, Wee1 stabilizer -0.2 and Rad51 HR inh 1.3.
Screening CCC(C)NC(=O)[C@H]1N2C(=O)c3c(ccc(OC)c3OC)C2SC1(C)C (some centres not stated) returned DNA FID counter -24.4.
`O=C(Cn1nnc(-c2ccccc2F)n1)NCc1ccco1` gave RBBP9 inhibitor -0.7, DNA FID counter -1.2, Wee1 stabilizer -2.4 and Rad51 HR inh 44.4*.
CCOC(=O)c1cc(S(=O)(=O)N2CCCC2)cn1C was read as DNA FID counter -6.8.
